Screening results from PubChem BioAssay.
Compounds with a hit are over-represented: about 3% of the library has one in this group of screens.
SENP8 block-1: SENP8 protease inhibition. Q96LD8. purified SENP8, Z-RLRGG-aminoluciferin cleavage, luminescence. inhibition, % at 10 µM. 330,000 compounds, 1.2% hits; in the data active = inhibition above about 50%
SENP6 inh: blocks the human protease SENP6 | Q9GZR1 | Recombinant SENP6 catalytic domain, aminoluciferin luminescence | inhibition, % at 10 µM | 330,000 compounds, 1.8% hits;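 active = inhibition above about 50% at the single tested dose, limit read from the data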
Target sequence (Q9GZR1 628-1112 limits assumed): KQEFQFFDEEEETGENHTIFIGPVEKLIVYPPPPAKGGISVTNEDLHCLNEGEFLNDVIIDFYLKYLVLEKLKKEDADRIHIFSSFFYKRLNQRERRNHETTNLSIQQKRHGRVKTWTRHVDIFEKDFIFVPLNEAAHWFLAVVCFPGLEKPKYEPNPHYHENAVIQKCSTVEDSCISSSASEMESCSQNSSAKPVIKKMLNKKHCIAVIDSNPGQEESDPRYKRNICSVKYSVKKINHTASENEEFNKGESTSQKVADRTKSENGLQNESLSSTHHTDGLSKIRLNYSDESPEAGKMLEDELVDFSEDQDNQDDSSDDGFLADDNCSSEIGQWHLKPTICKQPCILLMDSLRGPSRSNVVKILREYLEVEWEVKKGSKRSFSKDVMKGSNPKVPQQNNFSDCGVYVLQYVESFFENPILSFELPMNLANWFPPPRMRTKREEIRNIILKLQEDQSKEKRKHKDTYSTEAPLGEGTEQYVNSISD
UBC13 polyUb: inhibitors of human UBC13 polyubiquitin chain formation. P61088. TR-FRET. inhibition, % at 20 µM. 330,000 compounds, 0.47% hits. AID 485273; in the data active = inhibition above about 45%, passing the limit was not always enough; inconclusive = no clear call, values can overlap the other calls
Target sequence (P61088 whole entry, looked up): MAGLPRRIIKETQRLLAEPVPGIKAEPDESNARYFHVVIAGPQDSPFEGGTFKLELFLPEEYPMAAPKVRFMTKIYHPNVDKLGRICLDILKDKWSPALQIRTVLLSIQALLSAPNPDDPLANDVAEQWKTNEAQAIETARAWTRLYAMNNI
SENP7 inh: inhibitors of human SENP7 protease; Q9BQF6; recombinant SENP7, Z-RLRGG-aminoluciferin luminescence, 40 min; inhibition, % at 5 µM; 330,000 compounds, 1.5% hits; AID 434973;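 active = inhibition above about 50% at the single test dose, limit read from the data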
SENP8 block-2: blocks human SENP8 cleavage of Nedd8 substrate; Q96LD8; recombinant SENP8, Nedd8 substrate fluorescence; inhibition, % at 20 µM; 360,000 compounds, 0.64% hits; in the data active = inhibition mostly above about 40%, no sharp cut-off; inactive = mostly below about 27%
Apaf-1 inh: blocks human Apaf-1 apoptosome activity; 330,000 compounds, 0.71% hits; inhibition, % at 20 µM; O14727; reconstituted apoptosome caspase-3 activity, DEVD-Rh110 fluorescence; AID 489030; active = inhibition of at least 40% at 20 µM
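Assay system – apoptosome proteins · Medium – Hepes buffer, pH 7.5 · Also added – cytochrome c with DEVD-Rh110 · Timing – 30 min compound preincubation, 50 min activation, room temperature · Detection – Rh110 fluorescence, excitation 480 nm, emission 540 nm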
Casp3 counter: caspase-3 inhibition (UBC13 counter-screen); shares compounds with UBC13 polyUb; Recombinant caspase-3, Caspase-Glo 3/7 luminescence, 60 min; inhibition, % at 20 µM; 1,400 compounds, 4% hits; AID 488856;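 active = mean inhibition across replicates above about 26%, limit read from the data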
UBC13 conf: confirmation of human UBC13 polyubiquitin inhibitors. shares compounds with UBC13 polyUb. UBC13 polyubiquitination, TR-FRET, biochemical. inhibition, % at 10 µM. 1,400 compounds, 68% hits; in the data active = inhibition above about 45%; inconclusive = no clear call, values can overlap the other calls
Of the large screens only hits and unclear results are named; the others gave an inactive call (follow-up assays come after a bar, where shown).

Cc1onc(-c2ccccc2)c1C(=O)OCC(=O)NC(=O)c1ccccc1	none
CCc1ccc(C2CC(c3ccc(F)cc3)Nc3nc(N)nn32)cc1 (centres undefined)	UBC13 polyUb 49 | Casp3 counter inactive | UBC13 conf inactive
COc1ccc(CCNC(=O)Cn2c(=O)n(-c3ccc(C)c(F)c3)c(=O)c3sccc32)cc1OC	UBC13 polyUb 49 | Casp3 counter inactive | UBC13 conf 46
COC(=O)c1c(-c2ccc(SC)cc2)sc2ccc(OC)cc12	UBC13 polyUb 50 | Casp3 counter inactive | UBC13 conf inconclusive
NC(=S)N=Nc1c(O)n(CCCl)c2ccccc12	UBC13 polyUb 90 | Casp3 counter inactive | UBC13 conf 85
Cc1cc(-c2nnc(SCC(=O)Nc3nc(-c4ccc(Cl)cc4)cs3)o2)no1	UBC13 polyUb 49 | Casp3 counter inactive | UBC13 conf inactive
COc1ccc(OC)c(NC(=O)c2ccc3c(c2)OCO3)c1	none
O=C(Nc1cccc(S(=O)(=O)N2CCOCC2)c1)c1cc(=O)[nH]c2ccccc12	none
O=C(CC(Nc1ccccc1Cl)C(=O)O)c1ccccc1 (centres undefined)	none
COc1ccc(C[C@@H]2CN3C(=NC[C@@H]3Cc3ccc(O)cc3)N2C[C@H](C)NC(=O)CCC2CCCCC2)cc1	UBC13 polyUb 56 | Casp3 counter inactive | UBC13 conf inactive
NC(c1ccccc1)c1csc(Nc2ccc(S(N)(=O)=O)cc2)n1 (centres undefined)	none (no result: SENP8 block-1, SENP6 inh, UBC13 polyUb, SENP7 inh, Apaf-1 inh)
COc1ccc(C(=O)OCC(=O)NC2CCCCCC2)cc1OC	UBC13 polyUb 66.0 | Casp3 counter inactive | UBC13 conf inactive
O=c1c2cc(N3CCOCC3)ccc2[nH]c(=S)n1Cc1ccccc1Cl	UBC13 polyUb 45 | Casp3 counter inactive | UBC13 conf inconclusive
CCOC(=O)c1cc(-c2ccccc2)nc2c1c(C)nn2-c1ccccn1	UBC13 polyUb 62 | Casp3 counter inactive | UBC13 conf inactive
C#CCOCCOCCOCCNc1nc(N2CCN(C(=O)CCCCCCCCCCNC(=O)Cn3cc(CCCCCN)nn3)CC2)nc(N2CCN(C(=O)CCCCCCCCCCNC(=O)[C@@H](CCSC)n3cc(CCO)nn3)CC2)n1	UBC13 polyUb 119, Apaf-1 inh 72 | Casp3 counter inactive | UBC13 conf 125
COc1ccc(C(=O)Nn2c(C)nc3ccccc3c2=O)cc1	UBC13 polyUb 82 | Casp3 counter inactive | UBC13 conf 84
CCOc1ccc(C(C(=O)NCC2CCCO2)N(C(=O)c2snc(C(N)=O)c2N)c2ccc3c(c2)OCCO3)cc1 (centres undefined)	UBC13 polyUb 69 | Casp3 counter inactive | UBC13 conf 64
CCCOc1ccc(C(=O)Nn2c(C)nc3ccccc3c2=O)cc1	UBC13 polyUb 96 | Casp3 counter inactive | UBC13 conf 108
COc1cc(OC)cc(-c2nc(-c3cccs3)no2)c1	none
COc1cc(/C=N/Nc2cccc3cccnc23)cc(OC)c1O	none
CCc1ccc(N(C(=O)c2snc(C(N)=O)c2N)C(C(=O)NCC2CCCO2)c2ccco2)cc1 (centres undefined)	UBC13 polyUb 61 | Casp3 counter inactive | UBC13 conf 59
NCc1csc(Nc2ccc(C(=O)c3ccccc3)cc2)n1	none (no result: SENP8 block-1, SENP6 inh, UBC13 polyUb, SENP7 inh, Apaf-1 inh)
COc1cc(CN(C(=O)c2cccs2)C2CCS(=O)(=O)C2)cc(OC)c1OC (centres undefined)	none
Cc1ccc(C)c(N(C(=O)c2ccco2)C(C(=O)NC2CCCC2)c2ccco2)c1 (centres undefined)	none
CCOc1ccc(N(C(=O)c2snc(C(N)=O)c2N)C(CC)C(=O)NC2CCCC2)cc1 (centres undefined)	UBC13 polyUb 78 | Casp3 counter inactive | UBC13 conf 82
O=[N+]([O-])c1ccc(Cl)c(C[n+]2cccc3ccccc32)c1	none
CCN(CC)CCN(C(=O)c1ccc(C(C)=O)cc1)c1nc2ccc(Cl)cc2s1	none
COc1ccc(-c2ccc(-c3noc(-c4cccc(OC)c4)n3)c(OC)n2)cc1	none
CCC(C)NS(=O)(=O)c1cccs1 (centres undefined)	none
C[C@H](CO)N1C[C@H](C)[C@@H](CN(C)C(=O)Nc2ccc(F)cc2)Oc2ccc(NS(C)(=O)=O)cc2C1=O	none
CC1(C)Oc2ccc3ccc(=O)oc3c2[C@@H](O)[C@@H]1O	none
CCc1ccc(NC(=O)C(CC)c2ccccc2)cc1 (centres undefined)	none
COc1cc(C)ccc1OCc1cc(C(=O)N(Cc2nccn2C)C(C)C)no1	none
Cc1cccc(NC(=O)c2cc(-c3ccc(C)s3)nc3ccccc23)n1	UBC13 polyUb 47 | Casp3 counter inactive | UBC13 conf inactive
CCOC(=O)c1c(-c2ccccc2)oc2ccc(OCC(O)CNCCN(C)C)cc12 (centres undefined)	UBC13 polyUb 53 | Casp3 counter inactive | UBC13 conf 56
CCOC(=O)c1c(NC(=O)C(NCCN(C)C)c2ccccc2)sc2c1CCCC2 (centres undefined)	UBC13 polyUb 47.7 | Casp3 counter inactive | UBC13 conf 87.6
CCOC(=O)c1c(C)c2c(n1C)CCC/C2=N\O	UBC13 polyUb 78.6 | Casp3 counter inactive | UBC13 conf 93.8
C#CCOCCOCCOCCNc1nc(N2CCN(C(=O)CCCCCCCCCCNC(=O)Cn3cc(CCCCCN)nn3)CC2)nc(N2CCN(C(=O)CCCCCCCCCCNC(=O)[C@@H](CCC(=O)O)n3cc(CCCCCN)nn3)CC2)n1	UBC13 polyUb 96, Apaf-1 inh 59 | Casp3 counter inactive | UBC13 conf 79
COc1cc(C(=O)Nc2nc3ccc(S(C)(=O)=O)cc3s2)cc(OC)c1C	UBC13 polyUb 47 | Casp3 counter inactive | UBC13 conf inactive
COC(=O)c1c(-c2ccc(S(C)(=O)=O)cc2)sc2ccc(OC)cc12	UBC13 polyUb 54 | Casp3 counter inactive | UBC13 conf inactive
CCc1ccc(C(O)c2ncc(-c3ccc(Cl)cc3)[nH]2)cc1 (centres undefined)	none (no result: SENP8 block-1, SENP6 inh, UBC13 polyUb, SENP7 inh, Apaf-1 inh)
